From ChEMBL document CHEMBL2406937, “Discovery of Pyridones As Oral AMPK Direct Activators” (ACS Med Chem Lett, 2013)
≈ marks a conversion by molar mass, not a printed value. Calls of active or inactive are those of the source. The calls are words filed in the database; no cut-off is given here.

Tests used:
[1] = molecular target: AMP-activated protein kinase (AMPK) alpha-1/beta-1/gamma-1 (Homo sapiens) (UniProt P54619+Q9Y478+Q13131); test: Activation of human recombinant AMPK alpha1beta1gamma1 by FRET assay; assay type: protein-complex assay
How it was run: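 Activation of the α1β1γ1 heterotrimer, reported as pEC200 = −log(concentration giving a 2-fold increase in AMPK activity). Values are means of at least 2 independent experiments.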

[2] = Plasma protein binding in mouse; assay type: ADME, cell-free; settings: read-out: PPB (converted)
[3] = AUC in mouse at 5 mg/kg, po; assay type: ADME, organism-based, Plasma; set-up: dose 5 mg/kg, route oral; settings: blood
How it was run: (§1)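 Mouse pharmacokinetics. Oral dosing at 5 or 30 mg/kg as a suspension in HPMC K100 0.5%/Tween 80 0.1% in pH 7 buffer. AUC is measured in blood. Bioavailability is taken against an iv dose of 1 mg/kg.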

[4] = Clearance in mouse at 1 mg/kg, iv; assay type: ADME, organism-based; set-up: dose 1 mg/kg, route intravenous; settings: in vivo
How it was run: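 Mouse iv pharmacokinetics. 1 mg/kg given as a solution in DMSO/hydroxypropyl-β-cyclodextrin 20% in pH 7 buffer (5:95). Blood clearance is determined.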

[5] = Permeability of the compound by PAMPA; assay type: ADME; settings: read-out: permeability
How it was run: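 Passive permeability is measured by parallel artificial membrane permeability assay (PAMPA).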

[6] = Oral bioavailability in mouse at 5 mg/kg; assay type: ADME, organism-based; settings: in vivo; how it was run: as §1
[7] = Solubility of the compound; assay type: physicochemical
How it was run: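 Solubility is the soluble fraction of the oral formulation (HPMC K100 0.5%/Tween 80 0.1% in pH 7 buffer) made by ball milling from solid powder. The maximum is […].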

[8] = molecular target: AMPK alpha2/beta2/gamma1 (Homo sapiens) (UniProt P54646+O43741+P54619); test: Activation of human recombinant AMPK alpha2beta2gamma1; assay type: protein-complex assay
[9] = molecular target: AMPK alpha1/beta2/gamma1 (Homo sapiens) (UniProt O43741+P54619+Q13131); test: Activation of human recombinant AMPK alpha1beta2gamma1; assay type: protein-complex assay
[10] = molecular target: AMPK alpha2/beta2/gamma3 (Homo sapiens) (UniProt P54646+O43741+Q9UGI9); test: Activation of human recombinant AMPK alpha2beta2gamma3; assay type: protein-complex assay
[11] = molecular target: AMPK alpha2/beta1/gamma1 (Homo sapiens) (UniProt P54646+P54619+Q9Y478); test: Activation of human recombinant AMPK alpha2beta1gamma1; assay type: protein-complex assay
[12] = molecular target: AMPK alpha1/beta1/gamma3 (Homo sapiens) (UniProt Q9Y478+Q13131+Q9UGI9); test: Activation of human recombinant AMPK alpha1beta1gamma3; assay type: protein-complex assay
Mus musculus [13] = test: Antidiabetic activity in ob/ob mouse assessed as reduction in blood glucose level at 100 mg/kg, po bid for 5 days in presence of P-gp inhibitor GF120918 relative to control; assay type: functional; set-up: scale not given: the % may be the effect or the level left
How it was run: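 ob/ob mice receive chronic oral treatment at 100 mg/kg co-administered with the P-gp inhibitor. The blood glucose reduction is assessed against control.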

[14] = molecular target: AMPK alpha1/beta1/gamma2 (Homo sapiens) (UniProt Q9UGJ0+Q9Y478+Q13131); test: Activation of human recombinant AMPK alpha1beta1gamma2; assay type: protein-complex assay
Blood [15] = test: Ratio of AUC in mouse blood in presence of P-gp inhibitor GF120918 to AUC in mouse blood at 5 mg/kg, po; assay type: ADME, organism-based; set-up: dose 5 mg/kg, route oral; settings: in vivo
How it was run: (§2)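 Mice are dosed orally (5 or 30 mg/kg) as a suspension in HPMC K100 0.5%/Tween 80 0.1% in pH 7 buffer, alone or co-administered with the P-gp inhibitor GF120918 at 30 mg/kg. Mean blood AUC with the inhibitor is compared with AUC without it.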

[16] = AUC in mouse at 30 mg/kg, po; assay type: ADME, organism-based, Plasma; set-up: dose 30 mg/kg, route oral; settings: blood; how it was run: as §1
[17] = Oral bioavailability in mouse at 30 mg/kg; assay type: ADME, organism-based; settings: in vivo; how it was run: as §1
[18] = Dissociation constant, pKa of the compound; assay type: physicochemical
Mus musculus [19] = test: Antidiabetic activity in ob/ob mouse assessed as reduction in blood glucose level at 10 mg/kg, po bid for 5 days measured 12 hrs after last dose relative to control; assay type: functional; set-up: scale not given: the % may be the effect or the level left
How it was run: (§3)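 ob/ob mice are gavaged bid for 5 days at 10 or 30 mg/kg without P-gp inhibitor. Blood glucose is measured 12 h after the last gavage and compared with control.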

Mus musculus [20] = test: Antidiabetic activity in ob/ob mouse assessed as reduction in blood glucose level at 30 mg/kg, po bid for 5 days measured 12 hrs after last dose relative to control; assay type: functional; set-up: scale not given: the % may be the effect or the level left; how it was run: as §3
Blood [21] = test: Ratio of AUC in mouse blood in presence of P-gp inhibitor GF120918 to AUC in mouse blood at 30 mg/kg, po; assay type: ADME, organism-based; set-up: dose 30 mg/kg, route oral; settings: in vivo; how it was run: as §2

Chain of AMPK alpha2/beta2/gamma1 (Homo sapiens) (O43741 whole entry, looked up): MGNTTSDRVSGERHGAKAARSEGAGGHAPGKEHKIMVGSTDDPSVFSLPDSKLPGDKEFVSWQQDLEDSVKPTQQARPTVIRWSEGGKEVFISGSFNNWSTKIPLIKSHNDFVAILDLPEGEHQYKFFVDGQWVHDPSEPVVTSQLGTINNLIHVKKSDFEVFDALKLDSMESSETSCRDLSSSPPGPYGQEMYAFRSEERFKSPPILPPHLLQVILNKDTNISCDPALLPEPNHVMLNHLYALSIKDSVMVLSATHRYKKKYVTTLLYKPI
Chain of AMPK alpha2/beta2/gamma1 (Homo sapiens) (P54619 whole entry, looked up): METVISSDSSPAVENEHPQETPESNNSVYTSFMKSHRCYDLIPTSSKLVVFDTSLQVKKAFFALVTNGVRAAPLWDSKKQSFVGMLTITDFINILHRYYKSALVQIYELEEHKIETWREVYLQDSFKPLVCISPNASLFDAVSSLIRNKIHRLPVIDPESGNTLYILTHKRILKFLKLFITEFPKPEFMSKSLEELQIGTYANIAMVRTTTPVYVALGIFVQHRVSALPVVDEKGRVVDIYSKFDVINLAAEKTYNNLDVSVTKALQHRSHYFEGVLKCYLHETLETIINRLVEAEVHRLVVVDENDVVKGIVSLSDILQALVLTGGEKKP
Chain of AMPK alpha2/beta2/gamma1 (Homo sapiens) (P54646 whole entry, looked up): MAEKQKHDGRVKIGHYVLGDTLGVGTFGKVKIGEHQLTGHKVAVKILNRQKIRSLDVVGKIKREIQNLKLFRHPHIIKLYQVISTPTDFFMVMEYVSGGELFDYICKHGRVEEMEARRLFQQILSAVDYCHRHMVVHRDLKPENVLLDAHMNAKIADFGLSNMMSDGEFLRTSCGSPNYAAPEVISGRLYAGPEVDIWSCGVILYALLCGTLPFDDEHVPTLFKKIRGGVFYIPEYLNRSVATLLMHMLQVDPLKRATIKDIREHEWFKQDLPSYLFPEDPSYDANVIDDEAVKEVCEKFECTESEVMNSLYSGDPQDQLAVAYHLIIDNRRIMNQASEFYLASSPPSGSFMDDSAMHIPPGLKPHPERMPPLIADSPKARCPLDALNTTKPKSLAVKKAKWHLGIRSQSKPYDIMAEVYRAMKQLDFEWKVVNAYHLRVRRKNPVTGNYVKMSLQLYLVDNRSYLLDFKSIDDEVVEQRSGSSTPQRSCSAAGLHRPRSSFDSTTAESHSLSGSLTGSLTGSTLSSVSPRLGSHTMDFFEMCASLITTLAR
Chain of AMP-activated protein kinase (AMPK) alpha-1/beta-1/gamma-1 (Homo sapiens) (P54619 whole entry): as the sequence (P54619 whole entry, looked up) above
Chain of AMP-activated protein kinase (AMPK) alpha-1/beta-1/gamma-1 (Homo sapiens) (Q13131 whole entry partner): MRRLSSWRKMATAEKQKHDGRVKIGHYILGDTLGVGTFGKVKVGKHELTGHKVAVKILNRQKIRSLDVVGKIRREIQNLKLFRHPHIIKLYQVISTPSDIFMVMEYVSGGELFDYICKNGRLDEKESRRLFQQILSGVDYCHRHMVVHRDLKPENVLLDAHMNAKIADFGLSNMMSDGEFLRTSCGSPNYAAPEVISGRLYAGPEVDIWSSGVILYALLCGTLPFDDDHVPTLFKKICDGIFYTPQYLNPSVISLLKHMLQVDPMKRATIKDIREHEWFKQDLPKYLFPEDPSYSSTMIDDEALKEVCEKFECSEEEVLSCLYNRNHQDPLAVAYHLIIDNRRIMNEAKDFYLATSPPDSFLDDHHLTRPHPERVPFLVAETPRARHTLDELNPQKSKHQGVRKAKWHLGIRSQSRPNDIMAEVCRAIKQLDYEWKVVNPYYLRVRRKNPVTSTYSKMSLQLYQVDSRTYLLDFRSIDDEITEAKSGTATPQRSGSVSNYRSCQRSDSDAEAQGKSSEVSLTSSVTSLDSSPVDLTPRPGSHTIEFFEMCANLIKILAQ
Chain of AMP-activated protein kinase (AMPK) alpha-1/beta-1/gamma-1 (Homo sapiens) (Q9Y478 2-270 partner limits assumed): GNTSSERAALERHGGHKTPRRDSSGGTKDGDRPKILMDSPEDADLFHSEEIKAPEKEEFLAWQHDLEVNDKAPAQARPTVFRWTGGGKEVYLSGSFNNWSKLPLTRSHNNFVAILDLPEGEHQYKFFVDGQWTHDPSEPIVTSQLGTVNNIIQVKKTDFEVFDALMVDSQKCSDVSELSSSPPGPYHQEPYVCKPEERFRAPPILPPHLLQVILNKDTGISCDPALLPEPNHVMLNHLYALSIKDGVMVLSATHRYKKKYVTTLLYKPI
Chain of AMPK alpha1/beta2/gamma1 (Homo sapiens) (O43741 whole entry, looked up): as the sequence (O43741 whole entry, looked up) above
Chain of AMPK alpha1/beta2/gamma1 (Homo sapiens) (P54619 whole entry, looked up): as the sequence (P54619 whole entry, looked up) above
Chain of AMPK alpha1/beta2/gamma1 (Homo sapiens) (Q13131 whole entry, looked up): as the sequence (Q13131 whole entry partner) above
Chain of AMPK alpha2/beta2/gamma3 (Homo sapiens) (O43741 whole entry, looked up): as the sequence (O43741 whole entry, looked up) above
Chain of AMPK alpha2/beta2/gamma3 (Homo sapiens) (P54646 whole entry, looked up): as the sequence (P54646 whole entry, looked up) above
Chain of AMPK alpha2/beta2/gamma3 (Homo sapiens) (Q9UGI9 whole entry, looked up): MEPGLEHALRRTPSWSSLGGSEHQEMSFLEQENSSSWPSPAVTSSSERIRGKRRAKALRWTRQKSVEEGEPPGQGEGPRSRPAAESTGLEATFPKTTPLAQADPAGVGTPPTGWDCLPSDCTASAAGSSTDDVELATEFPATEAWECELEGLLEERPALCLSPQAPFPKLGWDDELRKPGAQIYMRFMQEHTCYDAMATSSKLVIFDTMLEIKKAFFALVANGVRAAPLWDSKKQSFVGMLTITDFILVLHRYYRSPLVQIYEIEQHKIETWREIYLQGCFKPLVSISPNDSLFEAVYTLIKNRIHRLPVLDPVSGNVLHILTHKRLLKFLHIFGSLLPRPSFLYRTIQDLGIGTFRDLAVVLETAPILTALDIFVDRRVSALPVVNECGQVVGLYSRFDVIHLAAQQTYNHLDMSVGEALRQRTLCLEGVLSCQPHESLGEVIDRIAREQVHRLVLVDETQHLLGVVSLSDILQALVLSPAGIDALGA
Chain of AMPK alpha1/beta1/gamma3 (Homo sapiens) (Q13131 whole entry partner): as the sequence (Q13131 whole entry partner) above
Chain of AMPK alpha1/beta1/gamma3 (Homo sapiens) (Q9UGI9 whole entry partner): as the sequence (Q9UGI9 whole entry, looked up) above
Chain of AMPK alpha1/beta1/gamma3 (Homo sapiens) (Q9Y478 2-270 limits assumed): as the sequence (Q9Y478 2-270 partner limits assumed) above
Chain of AMPK alpha1/beta1/gamma2 (Homo sapiens) (Q13131 whole entry partner): as the sequence (Q13131 whole entry partner) above
Chain of AMPK alpha1/beta1/gamma2 (Homo sapiens) (Q9UGJ0 whole entry): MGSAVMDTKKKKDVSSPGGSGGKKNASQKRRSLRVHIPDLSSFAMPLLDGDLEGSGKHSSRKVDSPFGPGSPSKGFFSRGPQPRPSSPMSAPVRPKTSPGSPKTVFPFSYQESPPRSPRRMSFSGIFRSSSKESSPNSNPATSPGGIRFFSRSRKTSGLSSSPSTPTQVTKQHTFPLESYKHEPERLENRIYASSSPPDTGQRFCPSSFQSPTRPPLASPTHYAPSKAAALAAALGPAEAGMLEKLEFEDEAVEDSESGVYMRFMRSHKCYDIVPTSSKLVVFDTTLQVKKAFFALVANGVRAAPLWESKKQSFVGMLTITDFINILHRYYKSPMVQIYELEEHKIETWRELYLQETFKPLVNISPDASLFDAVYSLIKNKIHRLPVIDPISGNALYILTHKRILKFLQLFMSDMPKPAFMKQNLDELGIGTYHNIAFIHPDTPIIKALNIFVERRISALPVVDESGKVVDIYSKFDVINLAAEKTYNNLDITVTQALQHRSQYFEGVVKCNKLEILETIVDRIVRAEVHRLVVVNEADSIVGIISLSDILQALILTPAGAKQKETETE
Chain of AMPK alpha1/beta1/gamma2 (Homo sapiens) (Q9Y478 2-270 partner limits assumed): as the sequence (Q9Y478 2-270 partner limits assumed) above
Chain of AMPK alpha2/beta1/gamma1 (Homo sapiens) (P54619 whole entry partner): as the sequence (P54619 whole entry, looked up) above
Chain of AMPK alpha2/beta1/gamma1 (Homo sapiens) (P54646 whole entry): as the sequence (P54646 whole entry, looked up) above
Chain of AMPK alpha2/beta1/gamma1 (Homo sapiens) (Q9Y478 2-270 partner limits assumed): as the sequence (Q9Y478 2-270 partner limits assumed) above

Q: With COc1cccc(-c2ccc(-n3c(Cl)cc4[nH]c(=O)c(-c5cccc(C(=O)O)c5)c(O)c43)cc2)c1O as the compound, how does the pEC200 [1] read?
A: 8.7

Q: And the fraction unbound [2]?
A: < 0.001

Q: And the AUC [3]?
A: 403 ng·h/mL

Q: And the clearance [4]?
A: 1 mL/min/kg

Q: What about the Papp [5] of the same compound?
A: < 0.06 ×10⁻⁶ cm/s

Q: What about the bioavailability [6] of the same compound?
A: 0.5%

Q: What about the solubility [7] of the same compound?
A: 325 µg/mL (≈ 646 µM)

Q: For Cc1ccc(-c2ccc(-n3c(Cl)cc4[nH]c(=O)c(C#N)c(O)c43)cc2)cc1, which pEC200 [1] is on record?
A: 7.5

Q: And the fraction unbound [2]?
A: < 0.001

Q: What about the pEC200 [8] of the same compound?
A: 5.5

Q: What about the pEC200 [9] of the same compound?
A: < 4.5

Q: What about the AUC [3] of the same compound?
A: 17000 ng·h/mL

Q: And the clearance [4]?
A: 0.7 mL/min/kg

Q: What about the Papp [5] of the same compound?
A: 0.48 ×10⁻⁶ cm/s

Q: What about the pEC200 [10] of the same compound?
A: 5.5

Q: What about the bioavailability [6] of the same compound?
A: 14%

Q: What about the solubility [7] of the same compound?
A: 129 µg/mL (≈ 343 µM)

Q: What does the source list for COc1cccc(-c2ccc(-n3ccc4[nH]c(=O)c(C#N)c(O)c43)cc2)c1O?
A: pEC200 [1]: 8; fraction unbound [2]: 0.007; AUC [3]: 70 ng·h/mL; clearance [4]: 2.4 mL/min/kg; Papp [5]: < 0.04 ×10⁻⁶ cm/s; bioavailability [6]: < 1%; solubility [7]: 500 µg/mL (≈ 1340 µM)

Q: For COc1cccc(-c2ccc(-n3c(Cl)cc4[nH]c(=O)c(C#N)c(O)c43)cc2)c1O, which pEC200 [1] is on record?
A: 9.2

Q: What about the Activity [11] of the same compound?
A: Active

Q: And the fraction unbound [2]?
A: < 0.001

Q: What about the Activity [12] of the same compound?
A: Active

Q: And the Activity (Mus musculus [13])?
A: 18%

Q: And the pEC200 [8]?
A: 7.3

Q: What about the Activity [14] of the same compound?
A: Active

Q: What about the Activity [9] of the same compound?
A: Active

Q: What about the “Ratio AUC” value (Blood [15]) of the same compound?
A: 10

Q: And the AUC [3]?
A: 892 ng·h/mL

Q: And the clearance [4]?
A: 3 mL/min/kg

Q: What about the Papp [5] of the same compound?
A: < 0.3 ×10⁻⁶ cm/s

Q: And the pEC200 [10]?
A: 7.3

Q: What about the bioavailability [6] of the same compound?
A: 3%

Q: And the solubility [7]?
A: 42.5 µg/mL (≈ 104 µM)

Q: What does the source list for N#Cc1c(O)c2c(ccn2-c2ccc(-c3ccccc3O)cc2)[nH]c1=O?
A: pEC200 [1]: 7.8; AUC [16]: 1490 ng·h/mL; bioavailability [17]: 10%; clearance [4]: 34 mL/min/kg

Q: With COc1cccc(-c2ccc(-n3ccc4[nH]c(=O)c(C#N)c(O)c43)cc2)c1 as the compound, how does the pEC200 [1] read?
A: 5.3

Q: With COc1ccccc1-c1ccc(-n2ccc3[nH]c(=O)c(C#N)c(O)c32)cc1 as the compound, how does the pEC200 [1] read?
A: 5.5

Q: With N#Cc1c(O)c2c(cc(Cl)n2-c2ccc(-c3ccsc3)cc2)[nH]c1=O as the compound, how does the pEC200 [1] read?
A: 8.1

Q: What about the fraction unbound [2] of the same compound?
A: < 0.001

Q: And the Activity (Mus musculus [13])?
A: 17%

Q: What about the Activity [8] of the same compound?
A: Active

Q: And the AUC [3]?
A: 19500 ng·h/mL

Q: And the pKa [18]?
A: < 2

Q: What about the clearance [4] of the same compound?
A: 0.9 mL/min/kg

Q: And the Papp [5]?
A: < 0.07 ×10⁻⁶ cm/s

Q: What about the bioavailability [6] of the same compound?
A: 21%

Q: And the solubility [7]?
A: 186 µg/mL (≈ 506 µM)

Q: For N#Cc1c(O)c2c(-c3ccc(-c4ccccc4O)cc3)csc2[nH]c1=O, which pEC200 [1] is on record?
A: 8.5

Q: What about the fraction unbound [2] of the same compound?
A: 0.013

Q: And the AUC [3]?
A: 80 ng·h/mL

Q: What about the clearance [4] of the same compound?
A: 24 mL/min/kg

Q: And the Papp [5]?
A: < 0.3 ×10⁻⁶ cm/s

Q: And the bioavailability [6]?
A: 2%

Q: What about the solubility [7] of the same compound?
A: 500 µg/mL (≈ 1390 µM)

Q: Which pEC200 [1] does the source give for COc1cccc(-c2ccc(-n3c(Cl)cc4[nH]c(=O)c(-c5ccccc5)c(O)c43)cc2)c1O here?
A: 7.6

Q: What about the fraction unbound [2] of the same compound?
A: < 0.001

Q: What about the Activity [8] of the same compound?
A: Active

Q: And the Activity (Mus musculus [19])?
A: 13%

Q: And the AUC [3]?
A: 41300 ng·h/mL

Q: What about the clearance [4] of the same compound?
A: 0.3 mL/min/kg

Q: What about the Activity (Mus musculus [20]) of the same compound?
A: 17%

Q: What about the Papp [5] of the same compound?
A: 11 ×10⁻⁶ cm/s

Q: And the “Ratio AUC” value (Blood [21])?
A: 2

Q: And the bioavailability [6]?
A: 15%

Q: And the solubility [7]?
A: 25 µg/mL (≈ 54.5 µM)

Q: Which pEC200 [1] does the source give for COc1ccc(-c2ccc(-n3ccc4[nH]c(=O)c(C#N)c(O)c43)cc2)cc1 here?
A: 6.8

Q: And the Papp [5]?
A: < 0.08 ×10⁻⁶ cm/s

Q: What about the solubility [7] of the same compound?
A: 59 µg/mL (≈ 165 µM)

Q: For CCc1ccc(-n2c(Cl)cc3[nH]c(=O)c(-c4ccccc4)c(O)c32)cc1, which pEC200 [1] is on record?
A: 6.3

Q: And the fraction unbound [2]?
A: 0.002

Q: What about the AUC [3] of the same compound?
A: 3410 ng·h/mL

Q: What about the pKa [18] of the same compound?
A: 6

Q: And the clearance [4]?
A: 12 mL/min/kg

Q: What about the Papp [5] of the same compound?
A: 15 ×10⁻⁶ cm/s

Q: What about the bioavailability [6] of the same compound?
A: 50%

Q: What about the solubility [7] of the same compound?
A: 20 µg/mL (≈ 54.8 µM)
